Legend:
[1] = biological target: Glycogen synthase kinase-3 alpha (Homo sapiens) (UniProt P49840); experiment: Inhibition of GSK3A at 1 uM
Summary of the method: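 Single-concentration screen on the Ambit KINOMEscan platform, run against a panel of 250–400 kinases. Per-kinase inhibition was also summarized as S(90), the fraction of kinases inhibited by more than 90%.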

[2] = biological target: T1, Non-receptor tyrosine-protein kinase TNK1 (Homo sapiens) (UniProt Q13470); experiment: Inhibition of TNK1 at 1 uM
T1 sequence (whole entry): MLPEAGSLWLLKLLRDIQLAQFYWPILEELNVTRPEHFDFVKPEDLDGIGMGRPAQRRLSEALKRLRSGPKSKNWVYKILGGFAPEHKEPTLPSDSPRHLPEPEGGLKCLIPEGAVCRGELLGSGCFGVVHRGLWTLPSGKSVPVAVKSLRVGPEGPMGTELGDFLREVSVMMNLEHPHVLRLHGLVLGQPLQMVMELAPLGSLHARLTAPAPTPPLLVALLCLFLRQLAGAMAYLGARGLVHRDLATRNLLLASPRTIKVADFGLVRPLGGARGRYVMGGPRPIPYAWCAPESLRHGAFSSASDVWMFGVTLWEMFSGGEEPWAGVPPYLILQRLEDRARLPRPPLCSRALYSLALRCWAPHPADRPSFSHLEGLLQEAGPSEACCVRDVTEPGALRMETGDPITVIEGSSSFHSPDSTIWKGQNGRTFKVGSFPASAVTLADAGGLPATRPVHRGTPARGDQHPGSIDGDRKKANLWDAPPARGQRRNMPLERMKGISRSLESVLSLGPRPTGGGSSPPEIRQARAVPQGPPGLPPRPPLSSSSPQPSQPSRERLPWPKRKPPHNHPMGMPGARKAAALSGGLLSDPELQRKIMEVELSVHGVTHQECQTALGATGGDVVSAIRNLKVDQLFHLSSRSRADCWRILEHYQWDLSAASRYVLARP

[3] = biological target: T2, Tyrosine-protein kinase ZAP-70 (Homo sapiens) (UniProt P43403); experiment: Inhibition of ZAP70 at 1 uM
T2 sequence (whole entry): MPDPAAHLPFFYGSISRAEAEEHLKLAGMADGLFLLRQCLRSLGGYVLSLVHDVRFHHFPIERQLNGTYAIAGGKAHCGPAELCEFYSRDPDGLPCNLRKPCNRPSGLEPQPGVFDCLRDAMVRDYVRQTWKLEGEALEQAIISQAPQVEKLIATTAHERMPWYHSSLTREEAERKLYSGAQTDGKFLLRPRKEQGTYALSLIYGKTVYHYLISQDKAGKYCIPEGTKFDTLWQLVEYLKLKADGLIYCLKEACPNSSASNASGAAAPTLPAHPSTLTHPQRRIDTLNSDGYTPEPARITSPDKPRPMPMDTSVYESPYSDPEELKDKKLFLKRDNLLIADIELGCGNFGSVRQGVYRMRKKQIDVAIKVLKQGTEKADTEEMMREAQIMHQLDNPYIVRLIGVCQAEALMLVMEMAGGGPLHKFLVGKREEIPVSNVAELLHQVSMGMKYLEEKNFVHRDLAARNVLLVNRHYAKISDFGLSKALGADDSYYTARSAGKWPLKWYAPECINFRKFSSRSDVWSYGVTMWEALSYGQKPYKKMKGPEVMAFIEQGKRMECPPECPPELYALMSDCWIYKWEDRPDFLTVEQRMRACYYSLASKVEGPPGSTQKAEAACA

[4] = biological target: T3, Hormonally up-regulated neu tumor-associated kinase (Homo sapiens) (UniProt P57058); experiment: Inhibition of HUNK at 1 uM
T3 sequence (whole entry): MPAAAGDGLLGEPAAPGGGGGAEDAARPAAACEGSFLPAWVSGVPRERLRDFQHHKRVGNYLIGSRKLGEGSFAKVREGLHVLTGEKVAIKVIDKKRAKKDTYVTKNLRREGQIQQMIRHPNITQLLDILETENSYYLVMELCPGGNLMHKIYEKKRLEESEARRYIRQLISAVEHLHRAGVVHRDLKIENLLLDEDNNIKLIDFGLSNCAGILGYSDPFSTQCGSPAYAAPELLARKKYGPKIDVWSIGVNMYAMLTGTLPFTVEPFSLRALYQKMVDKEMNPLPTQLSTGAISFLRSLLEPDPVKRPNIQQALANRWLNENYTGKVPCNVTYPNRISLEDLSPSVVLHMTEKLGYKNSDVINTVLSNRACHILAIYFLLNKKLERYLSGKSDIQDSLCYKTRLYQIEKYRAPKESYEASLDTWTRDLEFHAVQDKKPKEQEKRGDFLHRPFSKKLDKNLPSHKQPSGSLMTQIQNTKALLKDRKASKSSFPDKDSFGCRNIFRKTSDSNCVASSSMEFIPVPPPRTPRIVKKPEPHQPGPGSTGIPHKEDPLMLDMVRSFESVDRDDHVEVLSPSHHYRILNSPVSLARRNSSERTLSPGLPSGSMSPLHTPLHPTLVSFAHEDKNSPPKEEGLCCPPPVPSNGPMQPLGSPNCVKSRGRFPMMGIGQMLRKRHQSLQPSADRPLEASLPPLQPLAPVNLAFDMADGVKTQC

[5] = biological target: AP2-associated protein kinase 1 (Homo sapiens) (UniProt Q2M2I8); experiment: Inhibition of AAK1 at 1 uM
Summary of the method: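 Ambit KINOMEscan screen at a single concentration across a 250–400 kinase panel, recorded as percent inhibition. Selectivity was expressed as S(90), the fraction of kinases inhibited >90%.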

[6] = biological target: Serine/threonine-protein kinase 24 (Homo sapiens) (UniProt Q9Y6E0); experiment: Inhibition of MST3 at 1 uM
[7] = biological target: T4, Myotonin-protein kinase (Homo sapiens) (UniProt Q09013); experiment: Inhibition of DMPK at 1 uM
T4 sequence (whole entry): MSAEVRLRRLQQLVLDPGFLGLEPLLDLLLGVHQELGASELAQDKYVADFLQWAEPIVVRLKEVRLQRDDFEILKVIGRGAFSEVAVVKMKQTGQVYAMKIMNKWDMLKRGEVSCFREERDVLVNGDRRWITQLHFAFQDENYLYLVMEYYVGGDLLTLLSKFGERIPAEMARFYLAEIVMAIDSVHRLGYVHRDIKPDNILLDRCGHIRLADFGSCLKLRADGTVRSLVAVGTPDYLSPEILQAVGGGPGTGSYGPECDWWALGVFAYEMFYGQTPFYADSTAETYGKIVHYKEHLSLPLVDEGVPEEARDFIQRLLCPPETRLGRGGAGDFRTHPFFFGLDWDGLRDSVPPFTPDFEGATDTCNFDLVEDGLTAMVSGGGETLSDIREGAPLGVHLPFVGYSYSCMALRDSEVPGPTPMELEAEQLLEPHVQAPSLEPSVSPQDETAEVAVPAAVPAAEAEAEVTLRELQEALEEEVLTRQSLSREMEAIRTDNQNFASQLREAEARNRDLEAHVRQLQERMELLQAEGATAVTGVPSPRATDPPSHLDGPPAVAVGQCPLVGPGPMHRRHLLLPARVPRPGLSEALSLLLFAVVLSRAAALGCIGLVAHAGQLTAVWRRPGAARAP
Summary of the method: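 Single-concentration screen using Ambit Bioscience KINOMEscan technology across a panel of 250–400 kinases. Per-kinase inhibition from this screen was summarized as S(90), the fraction of kinases inhibited by more than 90%.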

Chain of Glycogen synthase kinase-3 alpha (Homo sapiens) (P49840 2-483 limits assumed): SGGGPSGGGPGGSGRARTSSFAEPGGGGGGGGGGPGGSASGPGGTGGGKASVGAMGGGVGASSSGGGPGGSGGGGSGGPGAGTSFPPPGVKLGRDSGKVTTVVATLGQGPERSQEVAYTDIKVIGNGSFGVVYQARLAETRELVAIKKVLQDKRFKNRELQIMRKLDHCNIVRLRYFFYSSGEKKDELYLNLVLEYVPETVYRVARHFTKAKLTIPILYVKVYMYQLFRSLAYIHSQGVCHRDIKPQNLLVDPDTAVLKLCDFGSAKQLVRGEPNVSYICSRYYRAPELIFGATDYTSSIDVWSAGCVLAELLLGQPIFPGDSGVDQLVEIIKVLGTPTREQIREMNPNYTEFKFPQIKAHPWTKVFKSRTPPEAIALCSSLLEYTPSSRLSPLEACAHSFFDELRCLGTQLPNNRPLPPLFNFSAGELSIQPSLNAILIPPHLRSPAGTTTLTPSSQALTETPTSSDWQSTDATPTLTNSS
Chain of AP2-associated protein kinase 1 (Homo sapiens) (Q2M2I8 whole entry, looked up): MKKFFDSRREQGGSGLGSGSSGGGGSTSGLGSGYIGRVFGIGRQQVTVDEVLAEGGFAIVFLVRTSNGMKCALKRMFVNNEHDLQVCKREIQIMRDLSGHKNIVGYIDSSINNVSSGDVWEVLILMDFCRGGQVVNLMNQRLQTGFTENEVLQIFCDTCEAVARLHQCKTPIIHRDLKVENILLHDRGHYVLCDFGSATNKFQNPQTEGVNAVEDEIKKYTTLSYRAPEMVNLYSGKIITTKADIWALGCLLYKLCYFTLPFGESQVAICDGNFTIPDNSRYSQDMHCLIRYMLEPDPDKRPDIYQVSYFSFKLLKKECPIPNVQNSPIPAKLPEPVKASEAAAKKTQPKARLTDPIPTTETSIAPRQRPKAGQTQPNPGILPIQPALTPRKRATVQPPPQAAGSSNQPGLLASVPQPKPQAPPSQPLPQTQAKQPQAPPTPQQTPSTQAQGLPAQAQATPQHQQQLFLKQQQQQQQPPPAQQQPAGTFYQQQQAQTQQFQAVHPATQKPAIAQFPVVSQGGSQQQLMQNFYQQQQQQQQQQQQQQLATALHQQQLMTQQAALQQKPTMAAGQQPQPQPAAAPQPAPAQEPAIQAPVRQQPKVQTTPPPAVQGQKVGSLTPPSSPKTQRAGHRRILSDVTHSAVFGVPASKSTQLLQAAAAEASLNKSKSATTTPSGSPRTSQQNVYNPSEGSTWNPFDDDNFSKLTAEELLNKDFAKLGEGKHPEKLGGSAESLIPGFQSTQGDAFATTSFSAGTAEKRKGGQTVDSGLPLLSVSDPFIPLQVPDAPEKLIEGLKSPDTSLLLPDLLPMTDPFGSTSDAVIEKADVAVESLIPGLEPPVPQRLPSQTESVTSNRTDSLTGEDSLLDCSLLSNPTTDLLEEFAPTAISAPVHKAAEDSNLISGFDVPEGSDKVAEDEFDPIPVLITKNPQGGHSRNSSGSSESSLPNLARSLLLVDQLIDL
Chain of Serine/threonine-protein kinase 24 (Homo sapiens) (Q9Y6E0 whole entry, looked up): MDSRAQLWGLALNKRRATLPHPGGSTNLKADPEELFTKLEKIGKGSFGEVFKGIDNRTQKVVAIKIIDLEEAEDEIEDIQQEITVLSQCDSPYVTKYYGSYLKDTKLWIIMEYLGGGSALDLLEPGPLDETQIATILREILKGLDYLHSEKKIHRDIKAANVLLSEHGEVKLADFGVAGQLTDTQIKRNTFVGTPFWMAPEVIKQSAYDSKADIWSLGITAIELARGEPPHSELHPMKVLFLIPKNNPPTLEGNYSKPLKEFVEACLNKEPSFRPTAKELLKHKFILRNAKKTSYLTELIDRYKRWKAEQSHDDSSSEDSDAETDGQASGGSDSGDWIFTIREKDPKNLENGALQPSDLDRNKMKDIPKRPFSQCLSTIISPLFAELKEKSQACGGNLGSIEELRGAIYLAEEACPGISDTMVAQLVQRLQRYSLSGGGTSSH

Compound | inhibition [1] [%] | inhibition [2] [%] | inhibition [3] [%] | inhibition [4] [%] | inhibition [5] [%] | inhibition [6] [%] | inhibition [7] [%]
O=C(c1ccc(-c2cnc3c(c2)N(Cc2cc(Cl)ccc2C(F)(F)F)CCN3)cc1)N1CCCCC1 | < 50 | < 50 | < 50 | – | < 50 | – | < 50
CC(=O)N1CCN(c2cc(-c3cnc4c(c3)N(Cc3cc(Cl)ccc3C(F)(F)F)CCN4)ccn2)CC1 | < 50 | < 50 | < 50 | < 50 | < 50 | < 50 | < 50
CN1CCN(c2ccc(-c3cnc4c(c3)N(Cc3c(F)ccc(F)c3Cl)CCN4)cn2)CC1 | < 50 | < 50 | < 50 | < 50 | < 50 | < 50 | < 50
CN1CCN(c2ccc(-c3cnc4c(c3)N(Cc3cc(F)ccc3F)CCN4)cn2)CC1 | < 50 | 58.2 | < 50 | < 50 | < 50 | < 50 | < 50

Results, then the compound that gave them:

inhibition [1] [%] | inhibition [2] [%] | inhibition [3] [%] | inhibition [4] [%] | inhibition [5] [%] | inhibition [6] [%] | inhibition [7] [%] | Compound
< 50 | < 50 | < 50 | < 50 | < 50 | < 50 | < 50 | CN1CCN(c2ccc(-c3cnc4c(c3)N(Cc3cc(Cl)ccc3Cl)CCN4)cn2)CC1
< 50 | < 50 | < 50 | < 50 | < 50 | < 50 | < 50 | CN1CCN(c2ccc(-c3cnc4c(c3)N(Cc3cc(Cl)ccc3C(F)(F)F)CCN4)cn2)CC1
< 50 | < 50 | < 50 | – | < 50 | – | < 50 | COC1CCN(C(=O)c2ccc(-c3cnc4c(c3)N(Cc3cc(Cl)ccc3C(F)(F)F)CCN4)cc2)CC1
< 50 | < 50 | < 50 | < 50 | < 50 | < 50 | < 50 | FC(F)(F)c1ccc(Cl)cc1CN1CCNc2ncc(-c3ccnc(N4CCNCC4)c3)cc21
< 50 | < 50 | < 50 | – | < 50 | – | < 50 | O=C(O)c1ccc(-c2cnc3c(c2)N(Cc2cc(Cl)ccc2C(F)(F)F)CCN3)cc1
< 50 | 81.7 | < 50 | – | < 50 | – | < 50 | O=C(c1ccc(-c2cnc3c(c2)N(Cc2cc(Cl)ccc2C(F)(F)F)CCN3)cc1)N1CCC(N2CCCC2)CC1
